For assay [1], the target named is Cathepsin S (Homo sapiens, UniProt P25774). Nature of the assay: Inhibition of human cathepsin-S.
Assay [2] has as its target T1, Cathepsin K (Homo sapiens, UniProt P43235).
T1 sequence (P43235 whole entry): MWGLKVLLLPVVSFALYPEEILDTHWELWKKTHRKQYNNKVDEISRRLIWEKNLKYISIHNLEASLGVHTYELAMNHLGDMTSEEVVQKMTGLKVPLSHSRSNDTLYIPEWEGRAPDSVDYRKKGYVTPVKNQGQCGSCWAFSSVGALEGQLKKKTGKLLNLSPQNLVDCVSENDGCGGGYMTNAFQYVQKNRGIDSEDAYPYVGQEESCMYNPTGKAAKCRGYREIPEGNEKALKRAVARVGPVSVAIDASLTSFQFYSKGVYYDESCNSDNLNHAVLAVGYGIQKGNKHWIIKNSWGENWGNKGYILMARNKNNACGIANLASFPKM
As to the kind of experiment: Inhibition of human cathepsin-K. A digest of the protocol: (§1)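 Human cathepsin B and K activity measured with a SensoLyte 520 cathepsin activity assay kit; LHVS as pan-cathepsin positive control.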

Assay [3] deals with Cathepsin B (Homo sapiens, UniProt P07858). As to the kind of experiment: Inhibition of human cathepsin-B. Put shortly:
as §1

Some results are limits rather than exact numbers.

Sequence of Cathepsin S (P25774 whole entry): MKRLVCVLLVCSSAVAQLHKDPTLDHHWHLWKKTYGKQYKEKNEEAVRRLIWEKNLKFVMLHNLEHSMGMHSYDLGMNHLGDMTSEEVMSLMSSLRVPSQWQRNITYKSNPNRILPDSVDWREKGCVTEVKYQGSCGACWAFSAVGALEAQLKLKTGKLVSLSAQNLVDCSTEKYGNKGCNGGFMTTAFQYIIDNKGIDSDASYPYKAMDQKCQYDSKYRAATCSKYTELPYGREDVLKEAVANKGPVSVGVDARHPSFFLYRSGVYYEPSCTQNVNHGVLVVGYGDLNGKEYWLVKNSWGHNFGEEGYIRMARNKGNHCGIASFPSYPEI

On to `CCC(NC(=O)[C@@H]1C[C@@H](Oc2ccccc2)CN1C(C)=O)C(=O)c1nc2ccccc2o1` (some centres undefined), for which the IC50 in assay [1] was over 1000 nM.

For `O=C(CNC(=O)[C@@H]1C[C@@H](S(=O)(=O)c2ccccc2)CN1C(=O)C1CCCCC1)c1nc2ccccc2o1`, in assay [1], inhibition was half-maximal at 36.6 nM (IC50).

Take `CCC(NC(=O)[C@@H]1C[C@@H](S(=O)(=O)c2ccccc2Cl)CN1C(C)=O)C(=O)c1nc2ccccc2o1` (some centres undefined): the IC50 in assay [1] amounted to 2.3 nM.

With `CCC(NC(=O)[C@@H]1C[C@@H](S(=O)(=O)CC)CN1C(C)=O)C(=O)c1nc2ccccc2o1` (some centres undefined), the half-maximal inhibitory concentration (IC50) in assay [1] is over 100 nM.

Turning to `CCC(NC(=O)[C@@H]1C[C@@H](S(=O)(=O)c2ccccc2)CN1S(C)(=O)=O)C(=O)c1nc2ccccc2o1` (some centres undefined), the IC50 in assay [1] stood at 3.5 nM.

In assay [1], `CCC(NC(=O)[C@@H]1C[C@@H](S(=O)(=O)c2ccccc2)CN1C(=O)c1ccc(Cl)cc1)C(=O)c1nc2ccccc2o1` (some centres undefined) came in with an IC50 of 2 nM.

`CCC(NC(=O)[C@@H]1C[C@@H](S(=O)(=O)c2ccc(F)cc2)CN1C(C)=O)C(=O)c1nc2ccccc2o1` (some centres undefined): in assay [1], half-maximal inhibition (IC50) required 3.2 nM.

Take `CCC(NC(=O)[C@@H]1C[C@@H](S(=O)(=O)c2ccccc2)CN1C(C)=O)C(=O)c1nc2ccccc2o1` (some centres undefined): in assay [1], the IC50 was 3.3 nM.

In turn, `CC(=O)N1C[C@H](S(=O)(=O)c2ccccc2)C[C@H]1C(=O)NC(Cc1ccccc1)C(=O)c1nc2ccccc2o1` (some centres undefined) yielded an IC50 in assay [1] of over 100 nM.

For the compound `CCC(NC(=O)[C@@H]1C[C@@H](S(=O)(=O)c2ccccc2)CN1C(=O)c1ccccc1)C(=O)c1nc2ccccc2o1` (some centres undefined), the concentration for half-maximal inhibition (IC50) in assay [2] was over 10 µM; in assay [1], 3 nM; in assay [3], over 10 µM.

Take `CCC(NC(=O)[C@@H]1C[C@@H](S(=O)(=O)c2ccccc2)CN1C(=O)C(C)C)C(=O)c1nc2ccccc2o1` (some centres undefined): the IC50 in assay [1] worked out at 2.4 nM.

In turn, `CCC(NC(=O)[C@@H]1C[C@@H](S(=O)(=O)c2ccccc2)CN1C(=O)c1cccnc1)C(=O)c1nc2ccccc2o1` (some centres undefined) displayed an IC50 in assay [1] of 3.5 nM.

The compound `CC[C@@H](NC(=O)[C@@H]1C[C@@H](S(=O)(=O)c2ccccc2)CN1C(C)=O)C(=O)c1nc2ccccc2o1` had a half-inhibitory concentration (IC50) in assay [1] of 4.3 nM.

For the compound `CCC(NC(=O)[C@@H]1C[C@@H](S(=O)(=O)c2ccccc2)CN1C(=O)c1cccc(Cl)c1)C(=O)c1nc2ccccc2o1` (some centres undefined), the results for the IC50 in assay [2], in assay [1] and in assay [3] were over 1 µM, 1.1 nM and over 1 µM, respectively.

In assay [1], `CCC(NC(=O)[C@@H]1C[C@@H](S(=O)(=O)c2ccc(-n3cccn3)cc2)CN1C(C)=O)C(=O)c1nc2ccccc2o1` (some centres undefined) had an IC50 of 3.2 nM.
